Data taken from ChEMBL document CHEMBL3526015, “Metabolism of the c-Fos/activator protein-1 inhibitor T-5224 by multiple human UDP-glucuronosyltransferase isoforms” (Drug Metab Dispos, 2011).

How the values were obtained:
[1] = Substrate inhibition of T-5224 acyl O-glucuronide formation in human intestinal microsomes after 10 to 60 mins by HPLC method; design: species or system Intestine, Microsome
Procedure, shortened: (§1)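 Pooled liver (0.5 mg protein/mL) or intestinal (0.25 mg protein/mL) microsomes in 50 mM Tris-HCl pH 7.5, 8 mM MgCl2, alamethicin, 2% DMSO. T-5224 at 1–50 μM, 5 min preincubation at 37°C, started with 2 mM UDPGA. Incubated 10 min, or 20 min for intestinal microsomes at 1–5 μM. Acetonitrile stop, glucuronides by HPLC at 290 nm. Triplicates fitted to a substrate-inhibition model.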

[2] = molecular target: T1, UDP-glucuronosyltransferase 1A1 (Homo sapiens, UniProt P22309); assay: Drug metabolism assessed as Vmax/Km ratio for human UGT1A1-mediated T-5224 acyl O-glucuronide formation per mg protein after 10 to 60 mins in presence of UDP-glucuronic acid by HPLC method; type: ADME; details: recombinant enzyme
T1 sequence (P22309 whole entry): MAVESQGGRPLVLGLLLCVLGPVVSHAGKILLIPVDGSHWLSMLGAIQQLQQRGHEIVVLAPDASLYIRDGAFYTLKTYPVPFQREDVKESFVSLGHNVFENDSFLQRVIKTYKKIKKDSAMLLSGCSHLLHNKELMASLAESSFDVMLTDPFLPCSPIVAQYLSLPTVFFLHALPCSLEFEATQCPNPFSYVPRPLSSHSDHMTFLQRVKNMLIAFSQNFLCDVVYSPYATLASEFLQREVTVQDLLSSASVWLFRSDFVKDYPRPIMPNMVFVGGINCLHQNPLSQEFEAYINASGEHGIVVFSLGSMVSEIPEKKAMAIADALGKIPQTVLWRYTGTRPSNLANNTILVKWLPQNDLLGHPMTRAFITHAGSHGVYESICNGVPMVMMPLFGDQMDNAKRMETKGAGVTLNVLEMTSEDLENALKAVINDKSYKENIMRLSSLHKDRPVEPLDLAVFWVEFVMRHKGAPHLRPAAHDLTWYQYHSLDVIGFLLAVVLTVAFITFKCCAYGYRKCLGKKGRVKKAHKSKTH
Procedure, shortened: (§2)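 Kinetics used recombinant UGT1A1, 1A3 or 1A8 (0.1 mg protein/mL) with T-5224 at 1–50 μM, 2 mM UDPGA and 60 min at 37°C, in triplicate. G2/G3 were measured by HPLC at 290 nm and fitted to a substrate-inhibition model (Vmax, Km, Ksi). UGT content was quantified by immunoblot, and kcat = Vmax/E0 was derived from it.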

[3] = Drug metabolism in human intestinal microsomes assessed as Vmax/Km ratio for T-5224 acyl O-glucuronide formation per mg protein after 10 to 60 mins by HPLC method; type: ADME, Intestine, Microsome
Procedure, shortened: (§3)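 Pooled liver microsomes (0.5 mg/mL) were incubated 10 min. Pooled intestinal microsomes (0.25 mg/mL) ran 10 min at T-5224 10–50 μM and 20 min at 1–5 μM. Buffer was 50 mM Tris-HCl pH 7.5 with 8 mM MgCl2, alamethicin and 2 mM UDPGA, at 37°C, in triplicate. Glucuronides G2/G3 were read by HPLC at 290 nm and fitted for Vmax/Km.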

[4] = Drug metabolism in human intestinal microsomes assessed as T-5224 hydroxyl O-glucuronide formation per mg protein after 10 to 60 mins by HPLC method; type: ADME, Intestine, Microsome; procedure, shortened: as §3
Liver microsome = assay: Drug metabolism in pooled human liver microsomes assessed as T-5224 acyl O-glucuronide formation in presence of UDPGA by LC-MS/MS method; type: ADME
Cytochrome P450 2E1 = Cytochrome P450 2E1 (Homo sapiens, UniProt P05181); assay: Drug metabolism assessed as human CYP2E1-mediated metabolite formation at 2 uM after 30 mins by HPLC method; type: ADME; details: recombinant enzyme, 0.5 h
Procedure, shortened: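 Each recombinant human P450 was used at 50 pmol/mL with an NADPH-generating system and 2 μM 14C-T-5224 (0.5% DMSO final). Buffer was 100 mM Tris-HCl pH 7.5, except 100 mM potassium phosphate pH 7.4 for CYP2A6 and CYP2C9*1. Incubation ran 30 min at 37°C and was stopped with acetonitrile/methanol. Radioactive metabolite peaks were detected by C18 HPLC.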

[5] = Substrate inhibition of T-5224 hydroxyl O-glucuronide formation in human intestinal microsomes after 10 to 60 mins by HPLC method; design: species or system Intestine, Microsome; procedure, shortened: as §1
[6] = molecular target: T2, UDP-glucuronosyltransferase 1A3 (Homo sapiens, UniProt P35503); assay: Drug metabolism assessed as human UGT1A3-mediated T-5224 acyl O-glucuronide formation at 5 to 50 uM after 60 mins in presence of UDP-glucuronic acid by HPLC method; type: ADME; details: recombinant enzyme, 1 h
T2 sequence (P35503 whole entry): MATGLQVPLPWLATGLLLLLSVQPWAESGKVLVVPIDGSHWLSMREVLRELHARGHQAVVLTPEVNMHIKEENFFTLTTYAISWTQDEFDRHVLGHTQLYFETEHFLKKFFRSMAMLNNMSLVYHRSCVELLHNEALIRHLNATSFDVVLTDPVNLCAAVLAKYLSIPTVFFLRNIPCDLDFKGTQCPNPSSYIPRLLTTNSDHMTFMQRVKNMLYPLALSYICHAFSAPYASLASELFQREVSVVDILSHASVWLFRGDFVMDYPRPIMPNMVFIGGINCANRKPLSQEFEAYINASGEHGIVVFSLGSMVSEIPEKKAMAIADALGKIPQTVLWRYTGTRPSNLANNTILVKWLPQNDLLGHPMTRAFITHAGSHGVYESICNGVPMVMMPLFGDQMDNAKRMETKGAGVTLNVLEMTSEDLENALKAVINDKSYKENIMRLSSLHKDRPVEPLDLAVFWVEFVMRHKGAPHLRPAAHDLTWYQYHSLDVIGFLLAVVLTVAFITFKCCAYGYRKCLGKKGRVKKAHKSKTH

[7] = Drug metabolism in human intestinal microsomes assessed as T-5224 acyl O-glucuronide formation per mg protein after 10 to 60 mins by HPLC method; type: ADME, Intestine, Microsome; procedure, shortened: as §3
[8] = molecular target: T1, UDP-glucuronosyltransferase 1A1; assay: Drug metabolism assessed as Vmax/Km ratio for human UGT1A1-mediated T-5224 hydroxyl O-glucuronide formation per mg protein after 10 to 60 mins in presence of UDP-glucuronic acid by HPLC method; type: ADME; details: recombinant enzyme; procedure, shortened: as §2

Chain of Cytochrome P450 2E1 (P05181 whole entry): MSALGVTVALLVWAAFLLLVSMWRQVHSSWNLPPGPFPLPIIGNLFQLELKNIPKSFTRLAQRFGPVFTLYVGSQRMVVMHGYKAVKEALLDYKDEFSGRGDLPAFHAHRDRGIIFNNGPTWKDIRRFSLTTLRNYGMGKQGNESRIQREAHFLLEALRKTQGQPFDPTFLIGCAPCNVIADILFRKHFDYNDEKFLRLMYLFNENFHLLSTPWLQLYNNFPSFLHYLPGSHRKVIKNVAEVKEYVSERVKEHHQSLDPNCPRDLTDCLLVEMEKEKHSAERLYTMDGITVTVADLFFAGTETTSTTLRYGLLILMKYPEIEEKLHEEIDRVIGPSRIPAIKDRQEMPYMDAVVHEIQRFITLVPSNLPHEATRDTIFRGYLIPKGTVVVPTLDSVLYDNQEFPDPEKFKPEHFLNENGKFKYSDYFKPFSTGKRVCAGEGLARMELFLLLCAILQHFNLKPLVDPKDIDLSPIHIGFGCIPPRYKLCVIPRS

Molecule O=C(O)CCc1cc(C(=O)c2ccc(OC3CCCC3)cc2O)ccc1OCc1ccc2c(O)noc2c1 has a Ki [1] of 2.64 µM, a Vmax/Km [2] of 83.9 µL/min and a Vmax/Km [3] of 40.9 µL/min. For the same molecule, the Vmax [4] was 106 pmol/min, the Drug metabolism (Liver microsome) was “metabolite_detected” and the Drug metabolism (Cytochrome P450 2E1) was “metabolite_not_detected”. For the same molecule, the Ki [5] was 58 µM, the Drug metabolism [6] was “metabolite_detected” and the Vmax [7] was 241 pmol/min. The Vmax/Km [8] was 26.2 µL/min.
